From ChEMBL document CHEMBL1141843, “Sesquiterpene esters from Celastrus orbiculatus and their structure-activity relationship on the modulation of multidrug resistance” (J Nat Prod, 1999)

Legend:
[1] = system: KB-V1; assay: Reversal of P-glycoprotein-mediated multidrug resistance assessed as ratio of IC50 for human KB-V1 cells to IC50 for human KB-V1 cells in presence of 100 nM vinblastine; type: cell-based
Outline: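 KB-V1 cells given compound alone or with 100 nM vinblastine for 48 h. Growth read by SRB at 570 nm and IC50 taken against vehicle controls. Enhancement factor = IC50 in KB-V1 without VLB / IC50 with VLB. Mean ± S.D. of two experiments.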

[2] = Cytotoxicity against vinblastine resistant human KBV1 cells after 48 hrs by SRB method; type: functional, cell-based; details: KB-V1, 48 h
Outline: (§1)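 KB-3-1 and KB-V1 cells grown in DMEM with 2 mM L-glutamine and 10% heat-inactivated FCS at 37 °C, 5% CO2. KB-V1 kept under VLB. 2.5-5.0×10^3 cells/well seeded in 5% FCS medium, attached overnight, then exposed to compound for 48 h. Vehicle was DMSO or MeOH, final <0.5%. Read by SRB: TCA fixation, 0.4% SRB stain, Tris solubilization, absorbance at 570 nm. Mean ± S.D. of two experiments.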

[3] = Cytotoxicity against human KB31 cells after 48 hrs by SRB method; type: functional, cell-based; details: KB 3-1, 48 h; outline: as §1
[4] = Cytotoxicity against vinblastine resistant human KBV1 cells after 48 hrs in presence of 100 nM vinblastine by SRB method; type: functional, cell-based; details: KB-V1, 48 h; outline: as §1
[5] = system: KB-V1; assay: Reversal of P-glycoprotein-mediated multidrug resistance assessed as ratio of vinblastine IC50 for drug-resistant human KB-V1 cells to vinblastine IC50 for human drug-sensitive KB-3-1 cells at 10 uM after 48 hrs by SRB method; type: cell-based
Outline: (§2)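 KB-3-1 and resistant KB-V1 cells seeded overnight, then treated for 48 h with a concentration range of adriamycin, vinblastine or taxol plus 10 μM modulator. Growth read by SRB at 570 nm and IC50 taken against vehicle controls. Relative resistance = IC50 in KB-V1 / IC50 in KB-3-1.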

[6] = system: KB-V1; assay: Reversal of P-glycoprotein-mediated multidrug resistance assessed as ratio of adriamycin IC50 for drug-resistant human KB-V1 cells to adriamycin IC50 for human drug-sensitive KB-3-1 cells at 10 uM after 48 hrs by SRB method; type: cell-based; outline: as §2
[7] = system: KB-V1; assay: Reversal of P-glycoprotein-mediated multidrug resistance assessed as ratio of taxol IC50 for drug-resistant human KB-V1 cells to taxol IC50 for human drug-sensitive KB-3-1 cells at 10 uM after 48 hrs by SRB method; type: cell-based; outline: as §2

| Compound | Ratio IC50 [1] | IC50 [2] | IC50 [3] | IC50 [4] | Ratio IC50 [5] | Ratio IC50 [6] | Ratio IC50 [7] |
| --- | --- | --- | --- | --- | --- | --- | --- |
| CC(=O)O[C@H]1C[C@@H](C)[C@]23OC(C)(C)[C@H](C[C@H](OC(=O)c4ccccc4)[C@]2(C)[C@H]1OC(C)=O)[C@H]3OC(C)=O | 87 | 34.8 µM | 41.3 µM | 0.4 µM | 2.3 | 8.3 | 3.7 |
| CC(=O)O[C@H]1[C@@H](OC(=O)c2ccccc2)C[C@@H](C)[C@]23OC(C)(C)[C@H](C[C@H](OC(=O)c4ccccc4)[C@]12C)[C@H]3OC(=O)c1ccccc1 [ORBICULIN G] | 5.9 | 28.6 µM | 26.4 µM | 4.8 µM | 168 | 153 | 143 |
| CC(=O)O[C@H]1C[C@@H](C)[C@]23OC(C)(C)[C@H](C[C@H](OC(=O)c4ccccc4)[C@]2(C)[C@H]1OC(C)=O)[C@H]3OC(=O)c1ccccc1 [ORBICULIN A] | 80 | 32 µM | 31.6 µM | 0.4 µM | 0.9 | 3 | 1.2 |
| CC(=O)O[C@H]1CC[C@@H](C)[C@]23OC(C)(C)[C@H](C[C@H](OC(=O)c4ccccc4)[C@]12C)[C@H]3OC(=O)c1ccco1 [ORBICULIN B] | 12.5 | 246 µM | 268 µM | 19.6 µM | – | – | – |
| CC(=O)O[C@H]1CC[C@@H](C)[C@]23OC(C)(C)[C@H](C[C@H](OC(=O)c4ccco4)[C@]12C)[C@H]3OC(=O)c1ccccc1 [ORBICULIN C] | 9.6 | 9.6 µM | 8.6 µM | 1 µM | – | – | – |
| CC(=O)OC[C@@]12[C@@H](OC(C)=O)CC[C@@H](C)[C@]13OC(C)(C)[C@H](C[C@@H]2OC(=O)c1ccccc1)[C@H]3OC(C)=O | 79.4 | 79.4 µM | 85.3 µM | 1 µM | 12.9 | 5.5 | 10 |
| CC(=O)O[C@H]1[C@@H](OC(=O)c2ccco2)C[C@@H](C)[C@]23OC(C)(C)[C@H](C[C@H](OC(=O)c4ccccc4)[C@]12C)[C@H]3OC(=O)c1ccco1 [ORBICULIN F] | 35.7 | 39.3 µM | 32.4 µM | 1.1 µM | 8.9 | 4.4 | 11 |
| CC(=O)OC[C@]12[C@@H](OC(=O)c3ccccc3)C[C@@H]3[C@@H](OC(C)=O)[C@]1(OC3(C)C)[C@H](C)C[C@H](OC(=O)c1ccccc1)[C@@H]2OC(C)=O | 57.2 | 28.6 µM | 27.3 µM | 0.5 µM | 2.7 | 1.4 | 3.9 |
| CC(=O)O[C@H]1CC[C@@H](C)[C@]23OC(C)(C)[C@H](C[C@H](OC(=O)c4ccco4)[C@]12C)[C@H]3OC(=O)c1ccco1 [ORBICULIN D] | 14.8 | 17.8 µM | 16.8 µM | 1.2 µM | – | – | – |
| CC(=O)O[C@H]1CC[C@@H](C)[C@]23OC(C)(C)[C@H](C[C@H](OC(=O)c4ccccc4)[C@]12C)[C@H]3OC(=O)c1ccccc1 | 6.4 | 12.3 µM | 10.5 µM | 1.9 µM | – | – | – |
| CC(=O)O[C@H]1C[C@@H](C)[C@]23OC(C)(C)[C@H](C[C@H](OC(=O)c4ccccc4)[C@]2(C)[C@H]1OC(C)=O)[C@H]3OC(=O)c1ccco1 [ORBICULIN E] | 66.2 | 33.1 µM | 28.3 µM | 0.5 µM | 1.6 | 1.8 | 2.6 |
